# Measurements as given in ChEMBL document CHEMBL1122917, “Vinblastin-23-oyl amino acid derivatives: chemistry, physicochemical data, toxicity, and antitumor activities against P388 and L1210 leukemias” (J Med Chem, 1985).
# How the values were obtained:
# [1] = test system: Mus musculus; experiment: Number of survivors of DBA2 mice on 30th day after inoculation with L1210 leukemia cell line intravenously at a dose of 65 mg/kg/day; 0/10; assay type: functional; settings: route intravenous
# [2] = test system: Mus musculus; experiment: Number of survivors on 30th day at dose 60 mg/kg/day in 10 mice implanted with P388 leukemia cell line 1,5,9 scheduled days; 9/9; assay type: functional
# [3] = test system: Mus musculus; experiment: Number of survivors on 60th day at dose 60 mg/kg/day in 10 mice implanted with P388 leukemia cell line for 1st scheduled day; 0/9; assay type: functional
# [4] = test system: Mus musculus; experiment: Number of survivors of DBA2 mice on 60th day after inoculation with L1210 leukemia cell line intravenously at a dose of 65 mg/kg/day; 0/10; assay type: functional; settings: route intravenous
# [5] = test system: Mus musculus; experiment: Percent increase in life span at dose 20 mg/kg/day in 10 mice implanted with P388 leukemia cell line; assay type: functional
# In short: (§1)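 Female DBA2 mice inoculated iv on day 0 with 10^4 P388 cells; single iv treatment on day 1 with drug as sulfate salt in physiological saline. Survival followed; %ILS from all deaths and survivors as (T/C × 100) − 100, maximal MST 30 days; survivors counted on days 30 and 60. Most experiments confirmed three times.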
# [6] = test system: Mus musculus; experiment: Number of survivors of DBA2 mice on 60th day after inoculation with L1210 leukemia cell line intravenously at a dose of 70 mg/kg/day; 0/10; assay type: functional; settings: route intravenous
# [7] = test system: Mus musculus; experiment: Number of survivors on 60th day at dose 20 mg/kg/day in 10 mice implanted with P388 leukemia cell line; 0/10; assay type: functional
# [8] = test system: Mus musculus; experiment: Percent increase in life span at dose 55 mg/kg/day in 10 mice implanted with P388 leukemia cell line; assay type: functional; in short: as §1
# [9] = test system: Mus musculus; experiment: Percent increase in life span at dose 56 mg/kg/day in 10 mice implanted with P388 leukemia cell line; assay type: functional
# [10] = test system: Mus musculus; experiment: Number of survivors on 60th day at dose 60 mg/kg/day in 10 mice implanted with P388 leukemia cell line; 3/10; assay type: functional
# [11] = test system: Mus musculus; experiment: Number of survivors on 30th day at dose 55 mg/kg/day in 10 mice implanted with P388 leukemia cell line for1,5,9 scheduled days; 2/10; assay type: functional
# [12] = test system: Mus musculus; experiment: Number of survivors on 60th day at dose 70 mg/kg/day in 10 mice implanted with P388 leukemia cell line; 0/11; assay type: functional
# [13] = test system: Mus musculus; experiment: Number of survivors of DBA2 mice on 30th day after inoculation with L1210 leukemia cell line intravenously at a dose of 60 mg/kg/day; 0/10; assay type: functional; settings: route intravenous
# [14] = test system: Mus musculus; experiment: Percent increase in life span at dose 60 mg/kg/day in 10 mice implanted with P388 leukemia cell line for 1,5,9 schedule days; assay type: functional
# [15] = test system: Mus musculus; experiment: Percent increase in life span at dose 65 mg/kg/day in 10 mice implanted with P388 leukemia cell line; assay type: functional; in short: as §1
# [16] = test system: Mus musculus; experiment: Percent increase in life span at dose 60 mg/kg/day in 10 mice implanted with P388 leukemia cell line for 1st schedule day; assay type: functional
# [17] = test system: Mus musculus; experiment: Number of survivors on 30th day at dose 60 mg/kg/day in 10 mice implanted with P388 leukemia cell line for 1st scheduled day; 8/10; assay type: functional
# [18] = test system: Mus musculus; experiment: Number of survivors of DBA2 mice on 60th day after inoculation with L1210 leukemia cell line intravenously at a dose of 45 mg/kg/day; 0/10; assay type: functional; settings: route intravenous
# [19] = test system: Mus musculus; experiment: Number of survivors on 60th day at dose 55 mg/kg/day in 10 mice implanted with P388 leukemia cell line for 1st scheduled day; 6/10; assay type: functional
# [20] = test system: Mus musculus; experiment: Number of survivors on 60th day at dose 6 mg/kg/day in 7 mice implanted with P388 leukemia cell line for 1,8.15 scheduled days from Exp-1; 0/10; assay type: functional
# [21] = test system: Mus musculus; experiment: Number of survivors on 30th day at dose 5 mg/kg/day in 9 mice implanted with P388 leukemia cell line; 1/9; assay type: functional
# [22] = test system: Mus musculus; experiment: Percent increase in life span at dose 8 mg/kg/day in 7 mice implanted with P388 leukemia cell line for 1,8,15 schedule days from Exp-1; assay type: functional
# [23] = test system: Mus musculus; experiment: Number of survivors on 30th day at dose 9 mg/kg/day in 10 mice implanted with P388 leukemia cell line; 3/10; assay type: functional
# [24] = test system: Mus musculus; experiment: Number of survivors on 60th day at dose 5 mg/kg/day in 9 mice implanted with P388 leukemia cell line; 0/10; assay type: functional
# [25] = test system: Mus musculus; experiment: Number of survivors on 30th day at dose 11 mg/kg/day in 10 mice implanted with P388 leukemia cell line; 0/10; assay type: functional
# [26] = test system: Mus musculus; experiment: Percent increase in life span of BDF1 mice after inoculation with P388 leukemia intraperitoneally at a dose of 4 mg/kg per day; settings: P388, ip
# [27] = test system: Mus musculus; experiment: Number of survivors on 60th day at dose 10 mg/kg/day in 10 mice implanted with P388 leukemia cell line; 0/10; assay type: functional
# [28] = test system: Mus musculus; experiment: Number of survivors on 60th day at dose 4 mg/kg/day in 10 mice implanted with P388 leukemia cell line; 2/10; assay type: functional
# [29] = test system: Mus musculus; experiment: Number of survivors on 60th day at dose 4 mg/kg/day in 7 mice implanted with P388 leukemia cell line for 1,8,15 acheduled days form Exp-1; 0/10; assay type: functional
# [30] = test system: Mus musculus; experiment: Percent increase in life span at dose 4 mg/kg/day in 7 mice implanted with P388 leukemia cell line for 1,8,15 scheduled day from Exp-1; assay type: functional
# [31] = test system: Mus musculus; experiment: Number of survivors on 60th day at dose 8 mg/kg/day in 9 mice implanted with P388 leukemia cell line; 0/9; assay type: functional
# [32] = test system: Mus musculus; experiment: Number of survivors of DBA2 mice on 60th day after inoculation with L1210 leukemia cell line intraperitoneally at a dose of 2 mg/kg/day; 0/11; assay type: functional; settings: route intraperitoneal
# [33] = test system: Mus musculus; experiment: Number of survivors of DBA2 mice on 60th day after inoculation with L1210 leukemia cell line intravenously at a dose of 1.5 mg/kg/day; 0/10; assay type: functional; settings: route intravenous
# [34] = test system: Mus musculus; experiment: Percent increase in life span at dose 1 mg/kg/day in 10 mice implanted with P388 leukemia cell line; assay type: functional
# [35] = test system: Mus musculus; experiment: Number of survivors of DBA2 mice on 30th day after inoculation with L1210 leukemia cell line intravenously at a dose of 6.5 mg/kg/day; 0/10; assay type: functional; settings: route intravenous
# [36] = test system: Mus musculus; experiment: Percent increase in life span of DBA2 mice after inoculation with L1210 leukemia intravenously at a dose of 3.5 mg/kg per day; assay type: functional; settings: route intravenous
# [37] = test system: Mus musculus; experiment: Number of survivors of DBA2 mice on 60th day after inoculation with L1210 leukemia cell line intravenously at a dose of 2 mg/kg/day; 0/10; assay type: functional; settings: route intravenous
# [38] = test system: Mus musculus; experiment: Number of survivors on 60th day at dose 0.5 mg/kg/day in 10 mice implanted with P388 leukemia cell line; 0/10; assay type: functional
# [39] = test system: Mus musculus; experiment: Percent increase in life span of DBA2 mice after inoculation with L1210 leukemia intravenously at a dose of 0.5 mg/kg per day; assay type: functional; settings: route intravenous
# [40] = test system: Mus musculus; experiment: Number of survivors on 30th day at dose 3 mg/kg/day in 10 mice implanted with P388 leukemia cell line; 0/9; assay type: functional
# [41] = Acute iv toxicity against Swiss strain of 100 mice after 8 doses of injection; assay type: organism-based; settings: mouse, in vivo
smiles,measurement,setting,value
CCOC(=O)[C@H](Cc1c[nH]c2ccccc12)NC(=O)[C@@]1(O)[C@H](O)[C@]2(CC)C=CCN3CC[C@@]4(c5cc([C@@]6(C(=O)OC)C[C@H]7C[N@](CCc8c6[nH]c6ccccc86)C[C@](O)(CC)C7)c(OC)cc5N(C)[C@@]14C)[C@@H]32,Survivors,[1],0
same,Survivors,[2],9
same,Survivors,[3],0
same,Survivors,[4],0
same,ILS at 20 mg/kg/day,[5],43.9%
same,Survivors,[6],0
same,Survivors,[7],0
same,ILS at 55 mg/kg/day,[8],> 183%
same,ILS at 56 mg/kg/day,[9],113%
same,Survivors,[10],3
same,Survivors,[11],2
same,Survivors,[12],0
same,Survivors,[13],0
same,ILS at 60 mg/kg/day,[14],> 426%
same,ILS at 65 mg/kg/day,[15],> 173%
same,ILS at 60 mg/kg/day,[16],> 224%
same,Survivors,[17],8
same,Survivors,[18],0
same,Survivors,[19],6
CCOC(=O)[C@@H](NC(=O)[C@@]1(O)[C@H](O)[C@]2(CC)C=CCN3CC[C@@]4(c5cc([C@@]6(C(=O)OC)C[C@H]7C[N@](CCc8c6[nH]c6ccccc86)C[C@](O)(CC)C7)c(OC)cc5N(C)[C@@]14C)[C@@H]32)[C@@H](C)CC,Survivors,[20],0
same,Survivors,[21],1
same,ILS at 8 mg/kg/day,[22],119%
same,Survivors,[23],3
same,Survivors,[24],0
CC[C@]1(O)C[C@@H]2CN(CCc3c([nH]c4ccccc34)[C@@](C(=O)OC)(c3cc4c(cc3OC)N(C)[C@H]3[C@@](O)(C(=O)OC)[C@H](OC(C)=O)[C@]5(CC)C=CCN6CC[C@]43[C@@H]65)C2)C1 [VINBLASTINE],Survivors,[25],0
same,ILS at 4 mg/kg/day,[26],0%
same,Survivors,[27],0
same,Survivors,[28],2
same,Survivors,[29],0
same,ILS at 4 mg/kg/day,[30],58%
same,Survivors,[31],0
CC[C@]1(O)C[C@H]2CN(CCc3c([nH]c4ccccc34)[C@@](C(=O)OC)(c3cc4c(cc3OC)N(C=O)[C@H]3[C@@](O)(C(=O)OC)[C@H](OC(C)=O)[C@]5(CC)C=CCN6CC[C@]43[C@@H]65)C2)C1 [VINCRISTINE],Survivors,[32],0
same,Survivors,[33],0
same,ILS at 1 mg/kg/day,[34],16%
same,Survivors,[35],0
same,ILS at 3.5 mg/kg/day,[36],14.7%
same,Survivors,[37],0
same,Survivors,[38],0
same,ILS at 0.5 mg/kg/day,[39],1%
CC[C@]1(O)C[C@@H]2CN(CCc3c([nH]c4ccccc34)[C@@](C(=O)OC)(c3cc4c(cc3OC)N(C)[C@H]3[C@@](O)(C(N)=O)[C@H](O)[C@]5(CC)C=CCN6CC[C@]43[C@@H]65)C2)C1 [VINDESINE],Survivors,[40],0
same,LD50,[41],13.8 mg/kg
